Measured values pooled from the literature.
LATS1: Serine/threonine-protein kinase LATS1 (LATS1, Homo sapiens, UniProt O95835)
ADRA2A: Alpha-2A adrenergic receptor (ADRA2A, Homo sapiens, UniProt P08913)
SLC18A2: Synaptic vesicular amine transporter (SLC18A2, Homo sapiens, UniProt Q05940)
CA1: Carbonic anhydrase 1 (CA1, Homo sapiens, UniProt P00915)

SMILES	target	test	conditions	measurement	result
O=C(Nc1c[nH]nc1-c1nc2cc(CN3CCOCC3)ccc2[nH]1)NC1CC1	LATS1	enzyme activity, inhibitor, radiometric		IC50	73 nM
COc1ccc(Cl)cc1N1CCN(Cc2cccnc2Oc2ccc(-c3c(C)c(=O)[nH]c(=O)n3C)c(C)c2)CC1	ADRA2A	ligand displacement, radioligand		Ki	76.5 nM
O=C(CCCN1CCC(O)(c2ccc(Br)cc2)CC1)c1ccc(F)cc1	SLC18A2	transporter uptake, inhibitor		IC50	92 nM
Cc1cc(Oc2ncccc2CN2CCN(c3ncccc3C(F)(F)F)CC2)ccc1-c1c(C)c(=O)[nH]c(=O)n1C	ADRA2A	ligand displacement, radioligand		Ki	47.4 nM
Cc1ccccc1N1CCN(CCc2nnc3n2CCCC3)CC1	SLC18A2	transporter uptake, inhibitor		IC50	566 nM
CN1CCC(=C2c3ccccc3CC(=O)c3sccc32)CC1	CA1	enzyme activity, inhibitor, absorbance	pH 7.4	IC50	10300 nM
CCc1nn(CCCN2CCN(c3cccc(Cl)c3)CC2)c(=O)n1CCOc1ccccc1	SLC18A2	transporter uptake, inhibitor, radiometric	cell membranes	IC50	667 nM
Cc1cc(Oc2ncccc2CN2CCN(c3ccc(F)cc3F)CC2)ccc1-c1c(C)c(=O)[nH]c(=O)n1C	ADRA2A	ligand displacement, radioligand		Ki	326 nM
Cc1cc(C#CC2(O)CCCCC2)cc2c1cc(C(=O)O)n2-c1ccccc1	Microphthalmia-associated transcription factor (Homo sapiens, UniProt O75030)	binding, ITC		Kd	3500 nM
c1cc(-c2ccc(C3CCNCC3)cc2)c2cc[nH]c2n1	LATS1	target engagement in cells, BRET		IC50	> 50000 nM
CN(C)CCCN1c2ccccc2Sc2ccc(Cl)cc21	SLC18A2	transporter uptake, inhibitor		IC50	3400 nM
Nc1nc2c(ncn2COCCO)c(=O)[nH]1	Carbonic anhydrase 2 (CA2, Homo sapiens, UniProt P00918)	enzyme activity, inhibitor, absorbance	pH 7.4	IC50	13800 nM
Cc1cc(-c2ccnc3[nH]cc(F)c23)cc(F)c1[C@@]1(O)[C@H](C)CN(C(=O)CN)C[C@@H]1C	LATS1	binding, TR-FRET		Kd	0.9 nM
COc1ccc(CN=c2[nH]c(N3CCC[C@H]3CO)ncc2C(=O)NCc2ncccn2)cc1Cl	SLC18A2	transporter uptake, inhibitor		IC50	9670 nM
Cc1cc(Oc2ncccc2CN2CCN(c3ccccc3)CC2)ccc1-c1c(C)c(=O)[nH]c(=O)n1C	ADRA2A	cAMP, agonist, luciferase		EC50	10700 nM
CC(C)(C(=O)O)c1ccc(C(O)CCCN2CCC(C(O)(c3ccccc3)c3ccccc3)CC2)cc1 (centres unmarked)	CA1	enzyme activity, inhibitor, absorbance	pH 7.4	IC50	19300 nM
Cc1cc(Oc2ncccc2CN2CCN(c3ccccc3Br)CC2)ccc1-c1c(C)c(=O)[nH]c(=O)n1C	ADRA2A	ligand displacement, radioligand		Ki	135 nM
O=C(c1ccc(OCCN2CCCCC2)cc1)c1c(-c2ccc(O)cc2)sc2cc(O)ccc12	SLC18A2	transporter uptake, inhibitor, radiometric	cell membranes	IC50	127 nM
CC1CNCCC1(O)c1ccc(-c2ccnc3[nH]cc(F)c23)cc1 (centres unmarked)	LATS1	enzyme activity, inhibitor, radiometric		IC50	9.8 nM
Cc1cc(Oc2ncccc2CN2CCN(c3ccc(C(F)(F)F)cn3)CC2)ccc1-c1c(C)c(=O)[nH]c(=O)n1C	ADRA2A	ligand displacement, radioligand		Ki	1280 nM
